The Cmax is the highest concentration seen after dosing. For orientation: Tmax means the time at which the peak concentration occurs. Broadly, the IC50 is the concentration that gives 50% inhibition. For orientation: AUC(0-t) means the area under the concentration-time curve up to a stated or last time point. The low end stands for less exposure, the high end for more exposure.

The record followed here is ChEMBL document CHEMBL4823291, “Discovery of 5,6,7,8-tetrahydropyrido[3,4-d]pyrimidine derivatives as novel selective Axl inhibitors” (Bioorg Med Chem Lett, 2021).

A short description of data set [1]: Cmax in CAnN.Cg-Foxnlnu/CrlCrlj mouse plasma at 50 mg/kg, po single dose measured up to 24 hrs by liquid chromatography tandem mass spectrometry. Format: ADME, organism-based. On the set-up: route oral, dose 50 mg/kg, time <=24.
Data set [2] can be described thus: Tmax in CAnN.Cg-Foxnlnu/CrlCrlj mouse plasma at 50 mg/kg, po single dose measured up to 24 hrs by liquid chromatography tandem mass spectrometry. Format: ADME, organism-based.
Data set [3] addresses T1, Tyrosine-protein kinase Mer (Homo sapiens, UniProt Q12866).
T1 sequence (Q12866 whole entry): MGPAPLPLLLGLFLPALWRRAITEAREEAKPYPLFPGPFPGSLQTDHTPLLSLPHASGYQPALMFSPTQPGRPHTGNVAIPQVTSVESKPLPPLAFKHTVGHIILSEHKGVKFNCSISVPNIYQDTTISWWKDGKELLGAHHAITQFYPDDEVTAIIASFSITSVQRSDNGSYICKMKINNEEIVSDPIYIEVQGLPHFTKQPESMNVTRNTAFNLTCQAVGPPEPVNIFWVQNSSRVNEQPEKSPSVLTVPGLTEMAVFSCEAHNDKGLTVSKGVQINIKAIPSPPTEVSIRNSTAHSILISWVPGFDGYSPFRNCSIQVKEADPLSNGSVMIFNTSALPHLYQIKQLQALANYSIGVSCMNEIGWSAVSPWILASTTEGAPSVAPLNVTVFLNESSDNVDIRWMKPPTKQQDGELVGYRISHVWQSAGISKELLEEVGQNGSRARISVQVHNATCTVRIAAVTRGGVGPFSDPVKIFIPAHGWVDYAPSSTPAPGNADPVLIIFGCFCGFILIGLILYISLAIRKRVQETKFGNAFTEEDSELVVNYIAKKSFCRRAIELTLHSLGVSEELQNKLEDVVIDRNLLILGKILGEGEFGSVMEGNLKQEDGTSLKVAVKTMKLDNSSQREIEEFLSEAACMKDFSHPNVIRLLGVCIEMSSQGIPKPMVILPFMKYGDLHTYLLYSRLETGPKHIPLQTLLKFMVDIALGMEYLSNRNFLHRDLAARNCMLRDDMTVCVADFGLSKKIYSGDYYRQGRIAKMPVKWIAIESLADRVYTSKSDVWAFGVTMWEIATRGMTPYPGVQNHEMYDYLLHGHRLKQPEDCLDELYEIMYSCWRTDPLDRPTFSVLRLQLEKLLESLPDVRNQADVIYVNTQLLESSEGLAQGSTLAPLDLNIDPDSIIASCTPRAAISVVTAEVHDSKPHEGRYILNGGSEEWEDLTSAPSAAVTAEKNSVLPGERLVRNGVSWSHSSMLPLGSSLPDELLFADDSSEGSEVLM
Kind of data set: Inhibition of Mer (unknown origin) by cell free assay.

A short description of data set [4]: AUC (0 to 24 hrs) in CAnN.Cg-Foxnlnu/CrlCrlj mouse plasma at 50 mg/kg, po single dose measured up to 24 hrs by liquid chromatography tandem mass spectrometry. Type of data set: ADME, organism-based. Also on record: route oral, dose 50 mg/kg, time <=24.
Data set [5] in a line: Tmax in CAnN.Cg-Foxnlnu/CrlCrlj mouse plasma at 100 mg/kg, po single dose measured up to 24 hrs by liquid chromatography tandem mass spectrometry. Type of data set: ADME, organism-based.
A further data set concerns the target CYP2C19 (Homo sapiens, UniProt P33261). Nature of the data set: Time dependent inhibition of CYP2C19 in human liver microsomes assessed as enzyme remaining activity using cocktail of probe CYP as substrate at 50 uM. Type of data set: ADME. The following applies: probe cocktail of CYP probe substrates, read-out: Activity. The method in brief:
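Time-dependent CYP inhibition in human liver microsomes, with test compound at 50 µM and a cocktail of probe CYP substrates.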
On the technique in general: Liver microsomes are vesicles of endoplasmic reticulum, rich in cytochrome P450 enzymes.

Sequence of CYP2C19 (P33261 whole entry): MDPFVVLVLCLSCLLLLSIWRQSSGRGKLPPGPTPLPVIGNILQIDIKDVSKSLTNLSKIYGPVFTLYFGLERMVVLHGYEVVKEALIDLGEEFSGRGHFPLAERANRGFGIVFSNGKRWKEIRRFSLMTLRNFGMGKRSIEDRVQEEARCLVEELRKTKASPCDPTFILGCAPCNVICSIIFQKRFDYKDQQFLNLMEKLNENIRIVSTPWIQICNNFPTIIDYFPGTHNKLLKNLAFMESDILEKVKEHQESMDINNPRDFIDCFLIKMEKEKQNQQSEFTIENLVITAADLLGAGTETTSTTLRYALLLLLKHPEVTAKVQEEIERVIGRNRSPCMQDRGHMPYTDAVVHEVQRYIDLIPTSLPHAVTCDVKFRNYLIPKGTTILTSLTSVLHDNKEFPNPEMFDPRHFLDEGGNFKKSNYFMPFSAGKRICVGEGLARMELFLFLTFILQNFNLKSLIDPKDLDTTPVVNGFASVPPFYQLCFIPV

Consider `Cc1ccc(-n2c(=O)c(C(=O)Nc3ccc(Oc4ncnc5c4CCN(CC4CCN(C)CC4)C5)c(F)c3)cn(C3CCCC3)c2=O)nc1`, for which the Cmax in data set [1] stood at 5290 ng/mL. Besides, the Tmax in data set [2] and in data set [5] was 1 h each time. The compound further came in with an IC50 in data set [3] of 190 nM. Moreover, the AUC(0-t) in data set [4] stood at 56700 ng·h/mL. Besides, the activity at 50 µM at CYP2C19 amounted to 89%.
